Rpn11 block: Rpn11 (PSMD14) deubiquitinase inhibitors, primary screen, biochemical, fluorescence polarization, uHTS | 360,000 tested, 0.59% active | AID 588493, 2011 | human 26S proteasome, Ub4-pepOG fluorescence polarization; 20S core pre-blocked with epoxomicin | inhibition, % at 20 µM;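 active = inhibition at 20 µM, scaled to each plate's controls, above about 33%, limit read from the data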
CSN deneddyl inh: inhibitors of CSN-mediated cullin deneddylation, primary screen, biochemical, fluorescence polarization, uHTS | Purified CSN, SCF-Nedd8-OG deneddylation | inhibition, % at 12.5 µM | 360,000 tested, 0.38% active | AID 651999, 2013;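 active = pattern-corrected inhibition above about 35%, with an unprinted fluorescence ratio check between 0.5 and 1.5, limit read from the data, passing the limit was not always enough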;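 also: 0% = enzyme with substrate and 100% = substrate without enzyme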
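Material: purified human Csn5 enzyme expressed in HEK293T cells / Medium: Tris buffer pH 7.5, NaCl, DTT, Tween-20, trehalose, ovalbumin / Compound dosing: 12.5 µM single point / Schedule: 90 min incubation of compound, enzyme and substrate at room temperature / Signal: fluorescence polarization of the substrate / Control set: no-enzyme wells high, enzyme-with-substrate wells low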
TPT1 inh: Candida albicans TPT1 enzyme inhibitors, primary screen, biochemical, fluorescence polarization | tRNA 2'-phosphotransferase TPT1 (Candida albicans SC5314) | recombinant caTPT1, FP RNA substrate dephosphorylation | inhibition, % at 5 µM | 300,000 tested, 0.81% active;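 active = inhibition above the mean of all tested compounds plus 3 SD, set per screening campaign, cut at about 24% in these data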;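 also: plate controls were DMSO alone for no effect and ferristatin control at 100 nM for full effect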
NadD inh: inhibitors of S. aureus NadD, primary screen, biochemical, colorimetric, uHTS; Nicotinate-nucleotide adenylyltransferase NadD (Staphylococcus aureus N315); purified NadD enzyme, colorimetric absorbance read-out; inhibition, % at 20 µM; 360,000 tested, 0.78% active; AID 602399, 2012; in the data active = inhibition above about 26%
HNF4A DNA FP: change in binding of human HNF4A to DNA, primary screen, biochemical, fluorescence polarization, FITC-DNA | Hepatocyte nuclear factor 4-alpha (Homo sapiens), P41235 | 1 h | activity change, % at 10 µM | 360,000 tested, 0.3% active; in the data active = activity change above about 30%, passing the limit was not always enough
PP1 counter: PP1-alpha phosphatase inhibitors, primary screen, counter-screen for PP5 inhibitor project, biochemical, fluorescence, OMFP substrate, single point; Serine/threonine-protein phosphatase PP1-alpha catalytic subunit (Homo sapiens), P62136; purified PP1alpha; inhibition, % at 6.7 µM; 320,000 tested, 0.9% active; AID 2235, 2010;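 active = inhibition above the mean inhibition of all tested compounds plus 3 SD, computed separately for each screening campaign, cut at about 15% in these data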
Target sequence (P62136 whole entry, looked up): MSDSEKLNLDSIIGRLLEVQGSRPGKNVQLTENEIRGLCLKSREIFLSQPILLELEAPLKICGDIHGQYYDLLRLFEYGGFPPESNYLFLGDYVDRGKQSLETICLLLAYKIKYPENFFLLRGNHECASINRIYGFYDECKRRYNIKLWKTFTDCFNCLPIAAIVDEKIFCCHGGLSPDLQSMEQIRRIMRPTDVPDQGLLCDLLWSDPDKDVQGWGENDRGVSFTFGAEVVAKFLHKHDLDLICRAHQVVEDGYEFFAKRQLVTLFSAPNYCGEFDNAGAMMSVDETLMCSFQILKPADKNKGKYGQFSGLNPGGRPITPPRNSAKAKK
PP1 inh confirm: PP1 phosphatase inhibitors, confirmation, biochemical, fluorescence, OMFP substrate, triplicate | shares compounds with PP1 counter | purified PP1alpha | inhibition, % at 6.7 µM | 1,900 tested, 52% active | AID 2358, 2010;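 active = mean PP1 inhibition above a set limit taken from the earlier primary screen, cut at about 15% in these data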
PP5 counter: PP5 phosphatase inhibition by PP1 hits, confirmation, counter-screen for PP1 inhibitor project, biochemical, fluorescence, triplicate; purified PP5c, OMFP fluorescence; inhibition, % at 6.7 µM; shares compounds with PP1 counter; 1,900 tested, 4% active; AID 2360, 2010;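 active = mean PP5 inhibition over triplicate wells above about 9.5% taken from the earlier PP1 screen, limit read from the data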
Active calls of the source: *. The list is not random: actives were taken first. Their share in the collection is about 2.7%.

Screening O=C1CNC(=S)N1c1nc2ccccc2s1 returned Rpn11 block -7, CSN deneddyl inh 0, TPT1 inh 7, NadD inh -7, HNF4A DNA FP 0, PP1 counter 25*, PP1 inh confirm -1 and PP5 counter -4.
`O=C(CSc1nnc(-c2ccccc2O)o1)Oc1ccc(OCc2ccccc2)cc1` gave Rpn11 block -3, CSN deneddyl inh 2, TPT1 inh -4, NadD inh 5, HNF4A DNA FP -2, PP1 counter 24*, PP1 inh confirm 30* and PP5 counter -5.
`O=C(O)C1(Nc2ccc(Br)cc2)CCCC1` gave Rpn11 block -1, CSN deneddyl inh -1, NadD inh 2 and HNF4A DNA FP -3.
Screening O=S1(=O)C=C[C@H](COCc2ccccc2)N1 returned Rpn11 block 4, CSN deneddyl inh 1, NadD inh -8 and HNF4A DNA FP -2.
CN(C)C(CNS(=O)(=O)c1ccc(Cl)cc1F)c1ccco1 (centres undefined) was read as Rpn11 block -9, CSN deneddyl inh -4, NadD inh -4 and HNF4A DNA FP -2.
`CC(=O)C1=C(O)C(=O)N(c2ccc(Br)cc2)C1c1ccc(Br)cc1` (centres undefined) gave Rpn11 block 5, CSN deneddyl inh 6, TPT1 inh 0, NadD inh 5, HNF4A DNA FP -1, PP1 counter 24*, PP1 inh confirm 23* and PP5 counter -3.
`O=C(O)c1ccc(CNC(=O)C2CCCN2C(=O)OCc2ccccc2)cc1` (centres undefined) gave Rpn11 block -4, CSN deneddyl inh 0, NadD inh 1 and HNF4A DNA FP -3.
For O=C(COC(=O)/C(=C/c1cccs1)c1cccs1)NC(c1ccccc1)c1ccccc1 the results were Rpn11 block 4, CSN deneddyl inh -9, TPT1 inh 1, NadD inh 3, HNF4A DNA FP -1, PP1 counter 20*, PP1 inh confirm 11 and PP5 counter 0.
For NC(=O)CC(NC(=O)Cc1cccc2ccccc12)c1ccc(N2CCc3ccccc3C2)c([N+](=O)[O-])c1 (centres undefined) the results were Rpn11 block 4, CSN deneddyl inh -7, TPT1 inh 1, NadD inh 16, HNF4A DNA FP 6, PP1 counter 18*, PP1 inh confirm 17* and PP5 counter -1.
`O=[N+]([O-])c1ccccc1/C=C/C=N/n1c(-c2ccc(Cl)cc2)n[nH]c1=S` gave Rpn11 block -6, CSN deneddyl inh -5, TPT1 inh -6, NadD inh 21, HNF4A DNA FP -2, PP1 counter 25*, PP1 inh confirm 28* and PP5 counter -3.
Cc1ccc(C2CC(c3cccs3)=NN2C(=O)CSC2=NCCS2)cc1 (centres undefined) was read as Rpn11 block 4, CSN deneddyl inh 6, TPT1 inh 2, NadD inh 3, HNF4A DNA FP 0 and PP1 counter 9.
`CC(=O)Nc1cncc(-c2ccccc2N(C)C)n1` gave Rpn11 block -2, CSN deneddyl inh -1, NadD inh -3 and HNF4A DNA FP -3.
O=C(Nc1ccc2oc(-c3ccccc3Cl)nc2c1)c1ncn[nH]1 was read as Rpn11 block 8, CSN deneddyl inh 4, TPT1 inh -1, NadD inh 9, HNF4A DNA FP -2, PP1 counter 19*, PP1 inh confirm 3 and PP5 counter -6.
Screening COc1ccc(CNCC(O)COc2ccc(C(C)(C)c3ccccc3)cc2)cc1 (centres undefined) returned Rpn11 block 10, CSN deneddyl inh -4, TPT1 inh 0, NadD inh -3, HNF4A DNA FP 4, PP1 counter 24*, PP1 inh confirm 12 and PP5 counter 3.
`CN(C)S(=O)(=O)c1ccc(Cl)c(NC(=O)C2CCN(S(=O)(=O)c3cccs3)CC2)c1` gave Rpn11 block 2, CSN deneddyl inh -1, NadD inh -6, HNF4A DNA FP 0 and PP1 counter -3.
For COc1ccc([C@H]2C[C@H](O)[C@@H](n3cc(-c4ccc(F)cc4)nn3)CN2CC2CCCCC2)cc1 the results were Rpn11 block -7, CSN deneddyl inh -2, NadD inh 3 and HNF4A DNA FP -1.
For Cc1ccc(-c2csc(NC(=O)c3cccc(C)c3)c2C(=O)O)cc1 the results were Rpn11 block 8, CSN deneddyl inh 6, TPT1 inh -1, NadD inh -2, HNF4A DNA FP 3 and PP1 counter 2.
Screening CCCOc1ccc(/C=N/Nc2cc(N3CCOCC3)ncn2)c(O)c1 returned Rpn11 block -3, CSN deneddyl inh 5, TPT1 inh -2, NadD inh -6, HNF4A DNA FP 4, PP1 counter 27*, PP1 inh confirm 23* and PP5 counter -6.
`CN(C)c1ccc(C(=O)N/N=C/c2ccccn2)cc1` gave Rpn11 block 0, CSN deneddyl inh -1, TPT1 inh -2, NadD inh -3, HNF4A DNA FP 0 and PP1 counter -4.
`COc1ccc(Nc2nc(Nc3ccc(OC)cc3)nc(-n3[nH]c(=O)c(C)c3C)n2)cc1` gave Rpn11 block 8, CSN deneddyl inh 3, TPT1 inh -4, NadD inh 30, HNF4A DNA FP -1, PP1 counter 23*, PP1 inh confirm 23* and PP5 counter -1.
For CCC1CCCCN1S(=O)(=O)c1ccc(C(=O)Nc2nnc(C3CC3)o2)cc1 (centres undefined) the results were Rpn11 block -2, CSN deneddyl inh 2, TPT1 inh -1, NadD inh 10, HNF4A DNA FP -2, PP1 counter 23*, PP1 inh confirm 26* and PP5 counter -2.
